Experimental data from article PMC3169012 (European journal of pharmacology, 2011).
“Also recorded” adds a separate entry of the source. Positions of bridges follow the written chain, without caps; N, C: chain ends. No end group written: not given here.

How the values were obtained:
[1] = tested on: peripheral blood CD34^+ cell-derived mast cells; conditions: ref Fukuoka et al., 2008, Lappalainen et al., 2007, Oskeritzian et al., 2005, Venkatesha et al., Woolhiser et al., 2004; cited from earlier work
[2] = tested on: bone marrow-derived mast cells; conditions: ref Erdei et al., 2004, Soruri et al., 2008; cited from earlier work
HMC-1 cells [3] = experiment: Ca^2+ mobilization in HMC-1 cells; format: cell-based, human; conditions: representative of 3 experiments; for intracellular Ca^2+ mobilization: indo-1 AM, 355/410 nm, C3a 10 nM, E7 1 µM, E7S 1 µM, compound 48/80 1 µg/ml
In short: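 HMC-1 cells were grown in IMDM with 10% FCS, 2 mM L-glutamine, penicillin and streptomycin. Cells at 1 × 10^6/ml were loaded with 1 µM indo-1 AM plus 1 µM pluronic F-127 for 30 min at room temperature, then washed and resuspended in HEPES-buffered saline. Stimuli were added sequentially at marked times: C3a 10 nM, test peptide 1 µM, test secretagogue 1 µg/ml. Fluorescence was read at excitation 355 nm and emission 410 nm.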

LAD2 mast cells [4] = experiment: Degranulation; format: cell-based, human; conditions: 30 min, β-hexosaminidase release; for degranulation: different concentrations, 3 – 4 experiments
In short: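 LAD2 cells, kept in StemPro-34 with 100 ng/ml SCF, were seeded at 5 × 10^3 per well overnight with human IgE (1 µg/ml). After washing, they were exposed for 30 min to graded test-compound concentrations in buffer with 0.1% BSA. Released β-hexosaminidase was assayed with 1 mM p-nitrophenyl-N-acetyl-β-D-glucosamine (1.5 h, 37°C), stopped with 0.1 M Na2CO3/NaHCO3, and read at A405. Values are percent of the 0.1% Triton X-100 lysate total, mean ± S.E.M of 3–4 experiments.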

HMC-1 cells [5] = conditions: ref Ahamed et al., 2004, Ali et al., 2000; cited from earlier work
HA-tagged human MrgX2 = experiment: Degranulation of RBL-2H3 cells stably expressing MrgX2; format: cell-based; conditions: RBL-2H3 expressing MrgX2; for degranulation: peptides 1 µM, compound 48/80 100 ng/ml or antigen DNP-BSA 30 ng/ml, 30 min, representative of 3 experiments
In short: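 RBL-2H3 cells were nucleofected with HA-tagged receptor plasmid, selected in G418 (1mg/ml) and sorted by anti-HA staining for equivalent expression. 5 × 10^4 cells were primed overnight with mouse anti-DNP IgE (1 µg/ml), washed and stimulated 30 min in 0.1% BSA buffer. Supernatant β-hexosaminidase was read with 1 mM p-nitrophenyl-N-acetyl-β-D-glucosamine (1.5 h, 37°C), stopped with carbonate buffer, A405, as percent of Triton X-100 lysate total.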

[6] = tested on: rat basophilic leukemia, RBL-2H3 cells; conditions: ref Erdei et al., 2004, Soruri et al., 2008; cited from earlier work
mast cell = conditions: ref Hartmann et al., 1997; Nilsson et al., 1996; cited from earlier work
HA-tagged human MrgX1 = experiment: Degranulation of RBL-2H3 cells stably expressing MrgX1; format: cell-based; conditions: RBL-2H3 expressing MrgX1; for degranulation: peptides 1 µM, compound 48/80 100 ng/ml or antigen DNP-BSA 30 ng/ml, 30 min, representative of 3 experiments
LAD2 mast cells [7] = experiment: Ca^2+ mobilization in LAD2 mast cells; format: cell-based, human; conditions: indo-1 AM, C3a 10 nM, E7 1 µM, representative of 3 experiments; for intracellular Ca^2+ mobilization: 355/410 nm, E7S 1 µM, compound 48/80 1 µg/ml
In short: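 LAD2 cells were kept in StemPro-34 with supplements, 2 mM L-glutamine, penicillin, streptomycin and 100 ng/ml SCF, hemi-depleted weekly. Cells at 0.2 × 10^6/ml were loaded with 1 µM indo-1 AM plus 1 µM pluronic F-127 for 30 min at room temperature, washed and resuspended in HEPES-buffered saline. C3a (10 nM) or test peptide (1 µM) was added at marked times. Fluorescence was read at excitation 355 nm and emission 410 nm.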

[8] = tested on: CD34^+-derived human mast cells; experiment: Degranulation; format: cell-based; conditions: 30 min, E7 or E7S 1 µM, 3 – 4 experiments
In short: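 Primary mast cells were grown 7–10 weeks from human CD34+ progenitors in StemPro-34 with SCF and IL-6 (100 ng/ml each), plus IL-3 (30 ng/ml) in the first week only. Cells (5 × 10^3 per well) were primed overnight with human IgE (1 µg/ml), washed, and stimulated 30 min in 0.1% BSA buffer with test peptides at 100 nM or 1 µM. β-Hexosaminidase release was measured at 405 nm and expressed as percent of lysate total, mean ± S.E.M of 3–4 experiments.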

[9] = ref Lu et al., 1984; cited from earlier work
MrgX2 [10] = conditions: requires tryptophan and a positively charged residue; ref Subramanian, 2011; cited from earlier work
C5a receptor = conditions: ref Subramanian, 2011; cited from earlier work
MrgX2 [11] = conditions: 2003, cited from earlier work; for structural requirement for MrgX2 activation: ref Robas et al.
MrgX1 = conditions: ref Lembo et al., 2002; Robas et al., 2003; cited from earlier work
C3a receptor [12] = conditions: guinea pig ileum, C3a versus C5a; ref Ember et al., 1991; cited from earlier work
guinea pig skin = conditions: ref Ember et al., 1991; cited from earlier work
C3a receptor [13] = conditions: versus C3a receptor agonist peptide (C3aP), ref Ember et al., 1991; cited from earlier work
guinea pig platelet = conditions: ref Ember et al., 1991; cited from earlier work
[14] = tested on: mock transfected RBL-2H3 cells; experiment: Degranulation of mock transfected RBL-2H3 cells; format: cell-based, rat; conditions: C3a 100 nM, peptides 1 µM, compound 48/80 100 ng/ml or antigen DNP-BSA 30 ng/ml, 30 min, representative of 3 experiments
In short: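 Rat RBL-2H3 cells, grown in DMEM with 10% FBS and mock-transfected, were seeded at 5 × 10^4 per well and sensitised with anti-DNP IgE (1 µg/ml, 16 h). After washing, they were challenged 30 min in 0.1% BSA buffer with test agents or DNP-BSA antigen. Supernatant β-hexosaminidase was assayed with 1 mM p-nitrophenyl-N-acetyl-β-D-glucosamine (1.5 h, 37°C) at A405, relative to a 0.1% Triton X-100 lysate. Data are representative of 3 experiments.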

C3a: purified human anaphylatoxin C3a, from Complement Technology
degranulation [1]: induces degranulation
degranulation [2]: does not induce degranulation
Ca^2+ response to C3a added after E7S or compound 48/80 (HMC-1 cells [3]; C3a 10 nM as second stimulus): fully responsive to C3a
intracellular Ca^2+ mobilization (HMC-1 cells [3]): caused Ca^2+ mobilization in an immature mast cell line, HMC-1; also recorded: induced Ca^2+ mobilization of similar magnitude and duration in HMC-1 cells
degranulation (LAD2 mast cells [4]): induced Ca^2+ mobilization and degranulation in a differentiated human mast cell line, LAD2; also recorded: induced a dose-dependent degranulation of LAD2 mast cells
Ca^2+ mobilization (HMC-1 cells [5]): responds to C3a for a transient Ca^2+ mobilization
degranulation by C3a (HA-tagged human MrgX2; C3a (1 µM) in text): did not activate RBL-2H3 cells expressing MrgX1 or MrgX2; also recorded: at concentrations up to 1 µM did not induce degranulation in cells expressing either human MrgX1 or MrgX2
degranulation [6]: does not induce degranulation
mast cell chemoattractant activity (mast cell): one of the most potent mast cell chemoattractants known
degranulation by C3a (HA-tagged human MrgX1; C3a (1 µM) in text): did not activate RBL-2H3 cells expressing MrgX1 or MrgX2; also recorded: at concentrations up to 1 µM did not induce degranulation in cells expressing either human MrgX1 or MrgX2
intracellular Ca^2+ mobilization (LAD2 mast cells [7]): induced Ca^2+ mobilization; also recorded: induced rapid Ca^2+ responses in LAD2 cells which peaked within seconds after stimulation
duration/magnitude of Ca^2+ response, C3a versus E7 (LAD2 mast cells [7]): markedly reduced

LRAGSRYKKWALKWG [E7S]
degranulation of primary mast cells [8]: these peptides induced degranulation in primary mast cells
intracellular Ca^2+ mobilization (HMC-1 cells [3]): did not initiate Ca^2+ responses in this cell line
degranulation (LAD2 mast cells [4]): also induced mast cell degranulation in a dose-dependent manner
degranulation (HA-tagged human MrgX2): responded to CST, E7, E7S and compound 48/80
intracellular Ca^2+ mobilization (LAD2 mast cells [7]): induced robust and sustained Ca^2+ responses in LAD2 mast cells

NYITELRRQHARASHLGLAR [C3aP]
degranulation of primary mast cells [8]: these peptides induced degranulation in primary mast cells
degranulation (LAD2 mast cells [4]): as with LAD2 cells, these peptides induced degranulation
biological potency compared with natural C3a [9]: expresses biological potency equal to natural C3a

PMX-53
activation of human mast cells via MrgX2 (MrgX2 [10]): activates human mast cells via MrgX2
C5a receptor antagonism (C5a receptor): potent C5a receptor antagonist

Pro-[Cys-Lys-Asn-Phe-Phe-Trp-Lys-Thr-Phe-Ser-Ser-Cys]-Lys (disulfide) (PCKNFFWKTFSSCK; disulfide 2-13) [CST, Cortistatin-14]
degranulation (HA-tagged human MrgX2): responded to CST, E7, E7S and compound 48/80
ligand of MrgX2 (MrgX2 [11]; ref Lembo et al., 2002, Robas et al.): Ligands for MrgX1 and MrgX2 have been identified
structural requirement for MrgX2 activation (MrgX2 [11]): both the N-terminal proline and the C-terminal lysine are required for MrgX2 activation

Tyr-Gly-Gly-Phe-Met-Arg-Arg-Val-Gly-Arg-Pro-Glu-Trp-Trp-Met-Asp-Tyr-Gln-Lys-Arg-Tyr-Gly [BAM-22P, Bovine Adrenal Medulla Docosapeptide]
degranulation (HA-tagged human MrgX1): responded only to BAM-22P and compound 48/80 for degranulation
ligand of MrgX1 (MrgX1): Ligands for MrgX1 and MrgX2 have been identified

WWGKKYRASKLGLAR [E7]
degranulation of primary mast cells [8]: these peptides induced degranulation in primary mast cells
cross-desensitization of ileum contraction (C3a receptor [12]): cross-desensitized the ability of C3a but not C5a to induce guinea pig ileum contraction
intracellular Ca^2+ mobilization (HMC-1 cells [3]): caused Ca^2+ mobilization in an immature mast cell line, HMC-1; also recorded: induced Ca^2+ mobilization of similar magnitude and duration in HMC-1 cells
potency for mast cell degranulation compared with C3a (LAD2 mast cells [4]): its potency for mast cell degranulation was lower than that of C3a
degranulation (LAD2 mast cells [4]): induced Ca^2+ mobilization and degranulation in a differentiated human mast cell line, LAD2; also recorded: induced a dose-dependent increase in degranulation in LAD2 mast cells
degranulation (HA-tagged human MrgX2): activated RBL-2H3 cells expressing MrgX2; also recorded: responded to CST, E7, E7S and compound 48/80
concentrations required to induce vascular permeability compared to C3aP (guinea pig skin): much lower concentrations of E7 were required to induce vascular permeability in guinea pig skin
potency relative to C3aP in guinea pigs (C3a receptor [13]): 12 –15 fold
increase in guinea pig platelet aggregation activity compared to C3aP (guinea pig platelet): ~ 1500%
intracellular Ca^2+ mobilization (LAD2 mast cells [7]): induced Ca^2+ mobilization; also recorded: induced rapid Ca^2+ responses in LAD2 cells which peaked within seconds after stimulation
duration/magnitude of Ca^2+ response, C3a versus E7 (LAD2 mast cells [7]): prominent and sustained response

antigen: antigen (DNP-BSA, 30 ng/ml) on anti-DNP specific IgE-primed cells
degranulation (HA-tagged human MrgX2): responded to antigen for degranulation
degranulation (HA-tagged human MrgX1): responded to antigen for degranulation
degranulation [14]: responded to antigen for degranulation

cortistatin-17 [CST-17]
structural requirement for MrgX2 activation (MrgX2 [11]): both the N-terminal proline and the C-terminal lysine are required for MrgX2 activation
